Reference: ChEMBL document CHEMBL1130253 (J Med Chem, 1997)
Each block holds one compound with its values, some of them ahead of it.

Assays:
[1] = target: Human immunodeficiency virus type 1 protease (Human immunodeficiency virus 1, UniProt Q72874); assay: Inhibitory activity against HIV-1 protease
CCRF-CEM = assay: Concentration required to inhibit against HIV strain IIIB in CEM cell; format: functional; details: Homo sapiens, read-out: ED50 (the source's name)
[2] = The area under curve (30 mg/kg) administered orally in dog; format: ADME, organism-based, Canis lupus familiaris; details: in vivo, po
How it was run: (§1)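 Male Sprague-Dawley rats (n = 3), beagle dogs (1M/1F), female cynomolgus monkeys and marmosets (1M/1F). Dosed 12.5–25 mg/kg iv or 25–50 mg/kg oral in 5% dextrose, or propylene glycol:water 50:50 for marmosets. Fasted groups fasted overnight. Venous blood sampled predose to 48 h. Plasma stored at -20 °C, extracted and assayed by HPLC-UV. Mean (SD) reported for rats.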

[3] = The maximum plasma concentration (30 mg/kg) administered orally in dog; format: ADME, organism-based, Canis lupus familiaris; parameters: dose 30 mg/kg, route oral; details: po; how it was run: as §1
[4] = Elimination rate constant of the compound(12.5 mg/kg) administered intravenously in marmoset; format: ADME, organism-based; details: callithrix, in vivo, iv, read-out: T1/2 el (converted); how it was run: as §1
[5] = The maximum time for retention (12.5 mg/kg) administered intravenously in monkey; format: ADME, organism-based; details: simiiformes, in vivo, iv; how it was run: as §1
[6] = The maximum plasma concentration (100 mg/kg) administered orally in human; format: ADME, organism-based; parameters: route oral; details: po
How it was run: (§2)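 Healthy human volunteers given single oral doses of 100–800 mg with food. Plasma PK parameters reported as mean ± SD of four subjects per dose. Tmax reported as median.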

[7] = The area under curve (12.5 mg/kg) administered intravenously in marmoset; format: ADME, organism-based; details: callithrix, in vivo, iv; how it was run: as §1
[8] = The maximum plasma concentration (25 mg/kg) administered orally in marmoset; format: ADME, organism-based; parameters: dose 25 mg/kg, route oral; details: callithrix, po; how it was run: as §1
[9] = Elimination rate constant of the compound(100 mg) administered orally in human; details: in vivo, po, read-out: T1/2 el (converted)
Homo sapiens [10] = assay: The maximum time for retention (800 mg) administered orally in human; details: in vivo, po
[11] = The maximum plasma concentration (400 mg/kg) administered orally in human; format: ADME, organism-based; parameters: route oral; details: po; how it was run: as §2
[12] = The maximum plasma concentration (15 mg/kg) administered intravenously in dog; format: ADME, organism-based, Canis lupus familiaris; parameters: dose 15 mg/kg, route intravenous; details: iv; how it was run: as §1
[13] = The area under curve (12.5 mg/kg) administered intravenously in monkey; format: ADME, organism-based; details: simiiformes, in vivo, iv; how it was run: as §1
[14] = The area under curve (25 mg/kg) administered orally in marmoset; format: ADME, organism-based; details: callithrix, in vivo, po; how it was run: as §1
[15] = Oral bioavailability (50 mg/kg) in fasted rat; format: ADME, organism-based; details: in vivo; how it was run: as §1
[16] = Oral bioavailability (30 mg/kg) in dog; format: ADME, organism-based, Canis lupus familiaris; details: in vivo; how it was run: as §1
[17] = The area under curve (25 mg/kg) administered intravenously in rat; format: ADME, organism-based; details: in vivo, iv; how it was run: as §1
[18] = The maximum time for retention (12.5 mg/kg) administered intravenously in marmoset; format: ADME, organism-based; details: callithrix, in vivo, iv; how it was run: as §1
[19] = The maximum plasma concentration (200 mg/kg) administered orally in human; format: ADME, organism-based; parameters: route oral; details: po; how it was run: as §2
[20] = The area under curve (50 mg/kg) administered orally in fasted rat; format: ADME, organism-based; details: in vivo, po; how it was run: as §1
[21] = The maximum time for retention (50 mg/kg) administered orally in fasted rat; format: ADME, organism-based; details: in vivo, po
How it was run: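 Male Sprague-Dawley rats (n = 3) were fasted overnight, then given a single oral dose (25-50 mg/kg range) in 5% dextrose. Jugular, femoral or cephalic blood was sampled predose and up to 48 h. Plasma was separated at once, held at -20 °C, extracted and quantified by HPLC with UV detection. Values are the mean of three rats.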

[22] = The maximum plasma concentration (25 mg/kg) administered intravenously in rat; format: ADME, organism-based; parameters: dose 25 mg/kg, route intravenous; details: iv; how it was run: as §1
[23] = Oral bioavailability (25 mg/kg) in monkey; format: ADME, organism-based; details: primates, in vivo; how it was run: as §1
[24] = The maximum plasma concentration (12.5 mg/kg) administered intravenously in marmoset; format: ADME, organism-based; parameters: dose 12.5 mg/kg, route intravenous; details: callithrix, iv; how it was run: as §1
[25] = Elimination rate constant of the compound(50 mg/kg) administered orally in fasted rat; format: ADME, organism-based; details: in vivo, po, read-out: T1/2 el (converted); how it was run: as §1
[26] = The maximum time for retention (400 mg) administered orally in human; details: in vivo, po
[27] = Elimination rate constant of the compound(25 mg/kg) administered orally in monkey; format: ADME, organism-based; details: simiiformes, in vivo, po, read-out: T1/2 el (converted); how it was run: as §1
[28] = The area under curve (15 mg/kg) administered intravenously in dog; format: ADME, organism-based, Canis lupus familiaris; details: in vivo, iv; how it was run: as §1
[29] = Elimination rate constant of the compound(30 mg/kg) administered orally in dog; format: ADME, organism-based, Canis lupus familiaris; details: in vivo, po, read-out: T1/2 el (converted); how it was run: as §1
[30] = The maximum plasma concentration (50 mg/kg) administered orally in fasted rat; format: ADME, organism-based; parameters: dose 50 mg/kg, route oral; details: po; how it was run: as §1
[31] = The maximum time for retention (100 mg) administered orally in human; details: in vivo, po
[32] = The maximum time for retention (25 mg/kg) administered orally in monkey; format: ADME, organism-based; details: simiiformes, in vivo, po
How it was run: (§3)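 Plasma pharmacokinetics in male Sprague-Dawley rats (n = 3), beagle dogs (1 male, 1 female), female cynomolgus monkeys (2) and marmosets (1 male, 1 female). Single iv (12.5-25 mg/kg) or oral (25-50 mg/kg) dose. Vehicle was 5% dextrose for rat, dog and monkey, and propylene glycol:water (50:50) for marmoset. Venous blood was drawn predose and up to 48 h. Plasma was stored at -20 °C, extracted and assayed by HPLC-UV. Values are means.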

[33] = Oral bioavailability (50 mg/kg) in rat; format: ADME, organism-based; details: in vivo; how it was run: as §1
[34] = Elimination rate constant of the compound(25 mg/kg) administered intravenously in rat; format: ADME, organism-based; details: in vivo, iv, read-out: T1/2 el (converted); how it was run: as §1
[35] = The area under curve (100 mg/kg) administered orally in humans; format: ADME, organism-based; details: human, in vivo, po; how it was run: as §2
Homo sapiens [36] = assay: The area under curve (800 mg/kg) administered orally in humans; format: ADME, organism-based; details: in vivo, po; how it was run: as §2
[37] = The maximum plasma concentration (50 mg/kg) administered orally in rat; format: ADME, organism-based; parameters: dose 50 mg/kg, route oral; details: po; how it was run: as §1
[38] = The area under curve (400 mg/kg) administered orally in humans; format: ADME, organism-based; details: human, in vivo, po; how it was run: as §2
[39] = Elimination rate constant of the compound(400 mg/kg) administered orally in human; format: ADME, organism-based; details: in vivo, po, read-out: T1/2 el (converted); how it was run: as §2
[40] = Elimination rate constant of the compound(15 mg/kg) administered intravenously in dog; format: ADME, organism-based, Canis lupus familiaris; details: in vivo, iv, read-out: T1/2 el (converted); how it was run: as §1
[41] = Elimination rate constant of the compound(12.5 mg/kg) administered intravenously in rmonkey; format: ADME, organism-based; details: simiiformes, in vivo, iv, read-out: T1/2 el (converted); how it was run: as §1
[42] = The area under curve (50 mg/kg) administered orally in rat; format: ADME, organism-based; details: in vivo, po; how it was run: as §1
[43] = The area under curve (25 mg/kg) administered orally in monkey; format: ADME, organism-based; details: simiiformes, in vivo, po; how it was run: as §1
[44] = Elimination rate constant of the compound(200 mg/kg) administered orally in human; format: ADME, organism-based; details: in vivo, po, read-out: T1/2 el (converted); how it was run: as §2
[45] = Oral bioavailability (25 mg/kg) in marmoset; format: ADME, organism-based; details: primates, in vivo; how it was run: as §1
[46] = The maximum time for retention (30 mg/kg) administered orally in dog; format: ADME, organism-based, Canis lupus familiaris; details: in vivo, po; how it was run: as §3
Homo sapiens [47] = assay: The maximum plasma concentration (800 mg/kg) administered orally in human; format: ADME, organism-based; parameters: route oral; details: in vivo, po; how it was run: as §2
[48] = The maximum time for retention (25 mg/kg) administered intravenously in rat; format: ADME, organism-based; details: in vivo, iv; how it was run: as §3
[49] = The maximum time for retention (25 mg/kg) administered orally in marmoset; format: ADME, organism-based; details: callithrix, in vivo, po; how it was run: as §3
[50] = The maximum plasma concentration (12.5 mg/kg) administered intravenously in monkey; format: ADME, organism-based; parameters: dose 12.5 mg/kg, route intravenous; details: simiiformes, iv; how it was run: as §1
[51] = Elimination rate constant of the compound(25 mg/kg) administered orally in marmoset; format: ADME, organism-based; details: callithrix, in vivo, po, read-out: T1/2 el (converted); how it was run: as §1
[52] = Elimination rate constant of the compound(800 mg/kg) administered orally in human; format: ADME, organism-based; details: in vivo, po; how it was run: as §2
[53] = The maximum time for retention (15 mg/kg) administered intravenously in dog; format: ADME, organism-based, Canis lupus familiaris; details: in vivo, iv; how it was run: as §1
[54] = The maximum plasma concentration (25 mg/kg) administered orally in monkey; format: ADME, organism-based; parameters: dose 25 mg/kg, route oral; details: simiiformes, po; how it was run: as §1
[55] = The maximum time for retention (200 mg) administered orally in human; details: in vivo, po
[56] = The maximum time for retention (50 mg/kg) administered orally in rat; format: ADME, organism-based; details: in vivo, po; how it was run: as §3

Structure (SMILES): Cc1c(O)cccc1C(=O)N[C@@H](CSc1ccc2ccccc2c1)[C@H](O)CN1C[C@H]2CCCC[C@H]2C[C@H]1C(=O)NC(C)(C)C
Ki [1]: 98 nM
EC50 (CCRF-CEM): 100 nM

AUC [2]: 13300 ng·h/mL
Cmax [3]: 1220 ng/mL
half-life [4]: 1.23 h
Tmax [5]: 4.8 min
Cmax [6]: 313 ng/mL
AUC [7]: 6630 ng·h/mL
Cmax [8]: 840 ng/mL
half-life [9]: 1.72 h
T max (Homo sapiens [10]): 3.5 h
Cmax [11]: 1580 ng/mL
Cmax [12]: 11900 ng/mL
AUC [13]: 10400 ng·h/mL
AUC [14]: 2890 ng·h/mL
bioavailability [15]: 29%
bioavailability [16]: 35%
AUC [17]: 7010 ng·h/mL
Tmax [18]: 4.8 min
Cmax [19]: 439 ng/mL
AUC [20]: 4040 ng·h/mL
Tmax [21]: 1.39 h
Cmax [22]: 12700 ng/mL
bioavailability [23]: 9%
Cmax [24]: 5670 ng/mL
half-life [25]: 1.07 h
Tmax [26]: 4 h
half-life [27]: 3 h
AUC [28]: 11200 ng·h/mL
half-life [29]: 7.72 h
Cmax [30]: 1470 ng/mL
Tmax [31]: 3 h
Tmax [32]: 3 h
bioavailability [33]: 43%
half-life [34]: 1.26 h
EC50 (CCRF-CEM): 14 nM
AUC [35]: 1250 ng·h/mL
AUC (Homo sapiens [36]): 22200 ng·h/mL
Cmax [37]: 1340 ng/mL
AUC [38]: 7560 ng·h/mL
half-life [39]: 2.28 h
half-life [40]: 1.18 h
half-life [41]: 1.47 h
AUC [42]: 6090 ng·h/mL
AUC [43]: 6290 ng·h/mL
half-life [44]: 2.21 h
bioavailability [45]: 10%
Tmax [46]: 3 h
Cmax (Homo sapiens [47]): 3163 ng/mL
Tmax [48]: 3.6 min
Tmax [49]: 1 h
Cmax [50]: 7990 ng/mL
half-life [51]: 2.04 h
T1/2 el [52]: 3.37 h
Tmax [53]: 4.8 min
Cmax [54]: 1590 ng/mL
Tmax [55]: 3 h
Tmax [56]: 2.82 h
Structure (SMILES): CS(=O)(=O)O.Cc1c(O)cccc1C(=O)N[C@@H](CSc1ccccc1)[C@H](O)CN1C[C@H]2CCCC[C@H]2C[C@H]1C(=O)NC(C)(C)C [NELFINAVIR MESYLATE]
